# STAT1 act: increases IFN-gamma driven STAT1 reporter signal. NIH 3T3 STAT1-luciferase reporter, luminescence; 100% = IFN-gamma alone, no compound. activation (% of control), % at 5.5 µM. hit rate 2.6% among 200,000. AID 932;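 active = activation above the screen-wide mean activation plus 3 SD, cut at about 130% in these data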;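 also: raw ratio to IFN-gamma control signal so 100% means no change and 0% no light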
# STAT3 act: STAT3 signaling activation | U3A cells, IL-6 STAT3-luciferase reporter, luminescence; 100% = signal with IL-6 EC80 alone | activation (% of control), % at 5.6 µM | hit rate 0.91% among 190,000 | AID 871;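 active = activation above the screen-wide mean of compound activation plus 3 SD, cut at about 130% in these data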;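 also: 0% = background luminescence of wells with medium and substrate only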
#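 Material: STAT1-lacking human U3A cells, STAT3 luciferase reporter | Benchmarks: IL-6-only wells as 100% reference | Probe or stimulus: IL-6 (33 ng/mL) | Timing: Compound 1 h, then IL-6 6 h at 37 °C | Detection: Luminescence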
# STAT3 blocker: STAT3 signaling inhibition. hit rate 0.89% among 190,000. inhibition, % at 5.5 µM. AID 862. U3A cells, IL-6 STAT3-luciferase reporter, luminescence; host cell line lacks STAT1;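 active = inhibition above the mean inhibition across all screened compounds plus 3 SD, cut at about 44% in these data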;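 also: 0% = DMSO only wells and 100% = 100 µM nifuroxazide control wells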
# APP 5'UTR act: activates APP 5'UTR luciferase reporter; SH-SY5Y APP 5'UTR luciferase reporter, luminescence; zero percent = DMSO vehicle wells; activation, % at 2 µM; hit rate 1% among 190,000;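 active = activation above a set limit, based on mean plus 3 SD of controls, cut at about 140% in these data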
# NF-kB expr up: compounds increasing NF-kB expression in human neuronal cells; fold change at 12.5 µM; AID 1239; hit rate 1.6% among 190,000; NF-kB reporter expression; hits give high values; in the data active = fold change above about 3.3
# STAT1 inh: STAT1 signaling inhibition | NIH 3T3 STAT1-luciferase reporter, IFN-gamma, luminescence | inhibition, % at 5.5 µM | hit rate 0.35% among 200,000 | AID 920;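 active = inhibition above a set limit, the mean inhibition across all tested compounds plus 3 SD, cut at about 34% in these data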;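 also: 0% = IFN-gamma with DMSO and 100% = IFN-gamma with 300 µM nifuroxazide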
# * = called active by the depositor; nt = not tested or not shown. Most compounds without a hit are left out; they make up all but 5.1% or so of the library.
SMILES,STAT1 act,STAT3 act,STAT3 blocker,APP 5'UTR act,NF-kB expr up,STAT1 inh
COc1cc2c(C)nc3c(cnn3-c3ccccc3)c2cc1OC,144*,101,6,79,nt,-47
Cc1cccnc1Nc1nc(-c2ccc(O)c(O)c2)cs1,130*,88,14,39,3.6*,-32
Cc1ccc(-c2nnc(CCC(=O)NCC3C4CC5CC(C4)CC3C5)o2)s1 (centres undefined),147*,112,-9,45,2.7,-54
C/C(=N\NC(=O)c1nn(C)c(C)c1Br)c1cccc(NC(=O)c2ccc(F)cc2)c1,139*,94,7,60,1.4,-44
Cc1ccc(CNc2nc3ccccc3s2)s1,53,40,75*,182*,4.2*,51*
c1ccc(-c2noc(-c3ccccc3-c3ccccc3)n2)cc1,96,89,18,-14,1.4,5
CCCCCCCOc1ccc(-c2ccc(C#N)cn2)cc1,108,99,-1,6,1.1,-9
Clc1ccc(OCCSc2ncccn2)c(Br)c1,144*,92,14,174*,0.99,-52
Cc1cc(=O)[nH]c(SCn2nnc3ccccc3c2=O)n1,100,101,3,-1,1.1,1
Cc1ccc2nc(/C(C#N)=C\c3ccc(N4CCOCC4)o3)[nH]c2c1,145*,89,16,121,2.5,-50
C/C(CC(=O)Nc1ccc(F)cc1)=N\NC(=O)c1ccccn1,126,100,8,91,1.3,-28
Cc1cc(C(=O)CN2C(=O)C(=O)N(Cc3ccccc3)C2=O)c(C)n1-c1ccc2c(c1)OCCO2,92,106,-6,28,0.8,7
COCC(=O)n1nc(-c2ccccc2)nc1NCc1ccc(N(C)C)cc1,142*,112,-9,52,2.1,-50
Cc1ccc2nc(SCC(=O)NCc3ccco3)c(C#N)cc2c1,105,92,14,137*,2.9,-6
O=C(O)COc1c(-c2ccc(Cl)cc2)oc2ccccc2c1=O,104,94,12,-2,1.2,-6
O=C(/C=C/Nc1ccc(Br)cc1F)c1ccccc1,58,23,90*,140*,1.3,47*
O=S(=O)(Nc1nc2c(s1)CCCC2)c1ccc(Br)cc1,102,99,4,2,0.76,-2
Cc1nc2sc(C(=O)Nc3ccccc3)c(N)c2c(C)c1[N+](=O)[O-],126,128,-28,168*,1.7,-25
Cc1ccc2nc(-c3sc4nc(C)cc(C)c4c3N)[nH]c2c1,131*,140*,-44,170*,2.8,-34
COc1ccc(C2=Nc3ccccc3OC2)cc1,123,100,4,128,8.4*,-25
Cc1nnc(SCc2nc3ccccc3s2)n1N,134*,141*,-50,91,1.6,-37
C=CCNc1nnc(Cl)c2ccccc12,101,95,15,-1,1.2,1
O=C(Nc1ccccc1)C1=C[C@H](c2ccc3c(c2)OCO3)C[C@H](OCCCCO)O1,121,nt,nt,14,1.2,-20
COc1ccc(-c2ccc(-c3noc(C)n3)c(OC)n2)cc1,127,113,-10,53,2.1,-30
O=C(Nc1ccccc1Cl)c1ccc(Cl)cc1Cl,120,86,21,12,2.2,-24
SMILES,STAT1 act,STAT3 act,STAT3 blocker,APP 5'UTR act,NF-kB expr up,STAT1 inh
COc1ccc(Cc2nnc(N)s2)cc1,97,104,-2,-4,1.1,4
O=C(c1ccccc1)N1CCSc2sccc2C1=O,64,61,50*,-28,1.3,37*
O=C(CSc1ccccn1)Nc1ccc2ccccc2c1,132*,95,6,137*,3,-33
COc1cccc(-c2cc(C(=O)Nc3ccccc3SC)no2)c1,129*,98,12,50,1.3,-32
CC(=O)Oc1ccc(Oc2ccc(-c3noc(C)n3)cc2)cc1,112,92,13,25,5.7*,-13
N=C1SCC(=O)N1c1nc(-c2ccccc2)cs1,150*,98,9,-7,1.6,-55
COc1cc(C2C(C#N)=C(N)Oc3cc(O)ccc32)cc(OC)c1OC (centres undefined),91,112,-10,-95,1,10

# High-throughput results from PubChem BioAssay.
